Experimental data reported in ChEMBL document CHEMBL3352734, “Reniochalistatins A-E, cyclic peptides from the marine sponge Reniochalina stalagmitis” (J Nat Prod, 2014).
Active and inactive are the calls of the source. The calls are words filed in the database; no cut-off is given here. Peptide text beside a SMILES is read from it.

Tests used:
Format in all cases: functional, cell-based
HeLa = assay: Cytotoxicity against human HeLa cells after 72 hrs by MTS assay
In short: (§1)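 HeLa (cervical) and HepG2 (hepatoma) cells kept in high-glucose DMEM with 10% FBS, 5% CO2, 37 °C. Plated at 1 × 10^4 cells/well for 24 h, then treated with graded sample concentrations for 72 h. Viability by MTS reduction over 2 h, measured at 490 nm with 690 nm reference.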

HL-60 = assay: (§2) Cytotoxicity against human HL60 cells after 72 hrs by MTS assay
In short: (§3)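 HL-60 (human leukemia) grown in RPMI-1640 with 20% FBS at 37 °C, 5% CO2. Seeded at 1 × 10^4 cells/well and left 24 h, then exposed to a range of sample concentrations for 72 h. MTS added for 2 h; absorbance read at 490 nm against a 690 nm reference.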

HepG2 = assay: Cytotoxicity against human HepG2 cells after 72 hrs by MTS assay; conditions: for IC50: HepG2, 72 h; in short: as §1
MGC-803 = assay: Cytotoxicity against human MGC803 cells after 72 hrs by MTS assay; conditions: for IC50: MGC-803, 72 h
In short: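 Gastric MGC-803 line maintained in RPMI-1640 plus 10% FBS, 37 °C, 5% CO2. Cells seeded at 1 × 10^4/well, incubated 24 h, then given medium with varying sample concentrations for 72 h. After 2 h with MTS, absorbance taken at 490 nm (reference 690 nm).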

[1] = as §2; conditions: HL-60, 72 h; in short: as §3
RPMI-8226 = assay: Cytotoxicity against human RPMI8226 cells after 72 hrs by MTS assay; conditions: RPMI-8226, 72 h

SMILES	inhibition (HeLa)	inhibition (HL-60)	inhibition (HepG2)	inhibition (MGC-803)	IC50 (HeLa)	IC50 [1]	IC50 (HepG2)	IC50 (MGC-803)	IC50 (RPMI-8226)
CC[C@H](C)[C@@H]1NC(=O)[C@@H]2CCCN2C(=O)[C@H](Cc2ccccc2)NC(=O)[C@H](Cc2ccc(O)cc2)NC(=O)[C@H]([C@@H](C)CC)NC(=O)[C@@H]2CCCN2C(=O)[C@H](Cc2ccccc2)NC1=O (cyclo(FPIFPIY))	inactive	inactive	inactive	inactive					
CC[C@H](C)[C@@H]1NC(=O)[C@@H]2CCCN2C(=O)[C@H](CC(C)C)NC(=O)[C@@H]2CCCN2C(=O)[C@H](CC(C)C)NC(=O)[C@H](Cc2ccc(O)cc2)NC(=O)[C@H](Cc2ccccc2)NC1=O (cyclo(FYLPLPI))	inactive	inactive	inactive	inactive					
CC[C@H](C)[C@@H]1NC(=O)[C@H](C(C)C)NC(=O)[C@@H]2CCCN2C(=O)[C@H](Cc2c[nH]c3ccccc23)NC(=O)[C@H](CC(C)C)NC(=O)[C@@H]2CCCN2C(=O)[C@H]([C@@H](C)CC)NC(=O)[C@@H]2CCCN2C1=O (cyclo(IPIPLWPV))					17300 nM	> 20000 nM	> 20000 nM	9700 nM	4900 nM
COc1cccc2c1C(=O)c1c(O)c3c(c(O)c1C2=O)C[C@@](O)(C(=O)CO)C[C@@H]3O[C@H]1C[C@H](N)[C@H](O)[C@H](C)O1 [DOXORUBICIN]					500 nM	200 nM	400 nM	100 nM	
CC[C@H](C)[C@@H]1NC(=O)[C@H](Cc2ccccc2)NC(=O)[C@@H]2CCCN2C(=O)[C@H](Cc2ccccc2)NC(=O)[C@@H]2CCCN2C(=O)[C@@H]2CCCN2C(=O)[C@H](Cc2ccccc2)NC1=O (cyclo(FIFPPFP))	inactive	inactive	inactive	inactive					
CC[C@H](C)[C@@H]1NC(=O)[C@H](C(C)C)NC(=O)[C@H](CC(N)=O)NC(=O)[C@@H]2CCCN2C(=O)[C@H](CC(C)C)NC(=O)[C@H](CC(C)C)NC(=O)[C@@H]2CCCN2C1=O (cyclo(IPLLPNV))	inactive	inactive	inactive	inactive					
